We go through 19 compounds from article PMC4465584 (Journal of medicinal chemistry, 2015).

Series [1] has as its system DENV. Briefly: DENV subgenomic replicon assay. To be noted: for activity against DENV relative to WNV: 10 μM, comparison of replicon assays; for DENV Inhibition %: single concentration 10 μM, 3 days, BHK replicon cells. It is filed as cell-based, Dengue virus. (In general: A replicon is a self-replicating genome or part of one, used to study replication in cells.)
For series [2], the system named is HIV-1. To be noted: read-out: EC50 against HIV-1; as reported previously ref 23; cited from earlier work.
The subject of series [3] is HIV-1. Briefly: HIV-1 antiviral assay. The note with it: data not shown. It counts as cell-based.
Series [4] relates to WNV. The experiment in a line: WNV subgenomic replicon assay. It counts as cell-based, West Nile virus. The note with it: for inhibition against WNV relative to DENV: 10 μM, comparison of replicon assays.
The target in series [5] is DNV3MTase (Dengue virus type 3, UniProt P27915). Briefly: SAM binding inhibition. Set-up: species or system DENV3. To be noted: 20 μM compound, 580 nM biotinylated DNV3MTase, 425 nM 3H-SAM. An outline of the steps: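 DENV3 MTase from E. coli, refolded from urea on Ni-NTA and cleaved with 3C protease, then NHS-biotinylated (13:1 biotin:protein). Test compound, SAM or sinefungin preincubated 20 min at 23°C. Then 1.65 μCi ³H-SAM, 15 min. Centrifuged; SPA counts read.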

The subject of series [6] is WNV replicon-containing cells. Briefly: Cell viability assay. The note with it: for cytotoxicity: 10 μM, replicon cells. It counts as cell-based, baby hamster.
Series [7] has as its system DENV replicon-containing cells. Briefly: Cell viability assay. The note with it: single concentration 10 μM, 3 days, DENV replicon BHK cells. It counts as cell-based, baby hamster.

Sequence of DNV3MTase (P27915 2492-2753): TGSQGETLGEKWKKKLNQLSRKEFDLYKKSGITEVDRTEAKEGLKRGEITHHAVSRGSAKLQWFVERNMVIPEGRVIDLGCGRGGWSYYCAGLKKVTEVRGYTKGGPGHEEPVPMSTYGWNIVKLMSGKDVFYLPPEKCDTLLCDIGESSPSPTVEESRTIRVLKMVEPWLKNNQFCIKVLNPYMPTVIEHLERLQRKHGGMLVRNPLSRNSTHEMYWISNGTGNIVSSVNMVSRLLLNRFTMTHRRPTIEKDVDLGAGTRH

Regarding `Cc1cn([C@H]2C[C@H](NC(=O)Nc3cccc4ccccc34)[C@@H](CO[Si](C)(C)C(C)(C)C)O2)c(=O)[nH]c1=O` [19b], the “activity against DENV relative to WNV” value in series [1] is recorded as “considerably more active against DENV than WNV”.

As to `COc1ccc2cc(-c3cnnn3[C@H]3C[C@H](n4cc(C)c(=O)[nH]c4=O)O[C@@H]3COC3CCCCO3)ccc2c1` (stereo partly drawn) [compound 27, 1-((2R,4S,5S)-4-(5-(6-Methoxynaphthalen-2-yl)-1H-1,2,3-triazol-1-yl)-5-(((tetrahydro-2H-pyran-2-yl)oxy)methyl)-tetrahydrofuran-2-yl)-5-methylpyrimidine-2,4(1H,3H)-dione], the “DENV Inhibition %” value in series [1] is “did not yield appreciable antiviral activity”.

`COc1ccc2cc(-c3cnnn3[C@H]3C[C@H](n4cc(C)c(=O)[nH]c4=O)O[C@@H]3CO)ccc2c1` [10a, 1-((2R,4S,5S)-5-(Hydroxymethyl)-4-(5-(6-methoxynaphthalen-2-yl)-1H-1,2,3-triazol-1-yl)tetrahydrofuran-2-yl)-5-methylpyrimidine-2,4(1H,3H)-dione]: the “DENV Inhibition %” value in series [1] is “did not show any inhibition”. In series [2], the EC50 (in general, the concentration needed to bring the measured effect to its halfway point) is 67 nM.

Take `COc1ccc2cc(-c3cnnn3[C@H]3C[C@H](n4cc(C)c(=O)[nH]c4=O)O[C@@H]3CO[Si](C)(C)C(C)(C)C)ccc2c1` [11a]: in series [3], the anti-HIV-1 activity result was “no appreciable anti-HIV-1 activity”. Besides, in series [1], the “DENV Inhibition %” value was “inhibited both viruses almost completely”.

Consider `Cc1cn([C@H]2C[C@H](N3C(=O)CSC3c3c4ccccc4cc4ccccc34)[C@@H](CO[Si](C)(C)C(C)(C)C)O2)c(=O)[nH]c1=O` (stereo partly drawn) [13c], for which the “inhibition against WNV relative to DENV” value in series [4] is reported as “substantially higher inhibition against WNV than DENV”.

With `Nc1ncnc2c1ncn2[C@@H]1O[C@H](C[C@@H](N)CC[C@H](N)C(=O)O)[C@@H](O)[C@H]1O` [SIN, sinefungin], in series [5], the “Inhibition of the [3H]-SAM-MTase complex formation” value is “same level of reduction”.

On to `COC[C@H]1O[C@@H](n2cc(C)c(=O)n(C)c2=O)C[C@@H]1n1nncc1-c1ccc2cc(OC)ccc2c1` [compound 25, 1-((2R,4S,5S)-5-(Methoxymethyl)-4-(5-(6-methoxynaphthalen-2-yl)-1H-1,2,3-triazol-1-yl)tetrahydrofuran-2-yl)-3,5-dimethylpyrimidine-2,4(1H,3H)-dione], for which, in series [1], the “DENV Inhibition %” value is reported as “did not yield appreciable antiviral activity”.

On to `Cc1cn([C@H]2C[C@H](NC(=O)Nc3ccccc3)[C@@H](CO[Si](C)(C)C(C)(C)C)O2)c(=O)[nH]c1=O` [19a], for which, in series [1], the “activity against DENV relative to WNV” value is “considerably more active against DENV than WNV”.

For the compound `COc1ccc2cc(-c3cnnn3[C@H]3C[C@H](n4cc(C)c(=O)[nH]c4=O)O[C@@H]3CO[Si](C(C)C)(C(C)C)C(C)C)ccc2c1` [compound 22], the cytotoxicity result in series [6] was “significant cytotoxicity”.

With `COc1ccc2cc(-c3cnnn3[C@H]3C[C@H](n4cc(C)c(=O)[nH]c4=O)O[C@@H]3CO[Si](c3ccccc3)(c3ccccc3)C(C)(C)C)ccc2c1` [compound 23], the cytotoxicity entry in series [6] is given as “significant cytotoxicity”.

Regarding `CCOCOC[C@H]1O[C@@H](n2cc(C)c(=O)[nH]c2=O)C[C@@H]1n1nncc1-c1ccc2cc(OC)ccc2c1` [compound 26, 1-((2R,4S,5S)-5-((Ethoxymethoxy)methyl)-4-(5-(6-methoxynaphthalen-2-yl)-1H-1,2,3-triazol-1-yl)tetrahydrofuran-2-yl)-5-methylpyrimidine-2,4(1H,3H)-dione], the “DENV Inhibition %” value in series [1] is given as “did not yield appreciable antiviral activity”.

For the compound `C[S+](CC[C@H](N)C(=O)[O-])C[C@H]1O[C@@H](n2cnc3c(N)ncnc32)[C@H](O)[C@@H]1O` (stereo partly drawn) [SAM, S-adenosyl-L-methionine], in series [5], the “Inhibition of the [3H]-SAM-MTase complex formation” value is “same level of reduction”.

Consider `COc1ccc2cc(-c3cnnn3[C@H]3C[C@H](n4cc(C)c(=O)[nH]c4=O)O[C@@H]3COC(C)=O)ccc2c1` [compound 24, ((2S,3S,5R)-3-(5-(6-Methoxynaphthalen-2-yl)-1H-1,2,3-triazol-1-yl)-5-(5-methyl-2,4-dioxo-3,4-dihydropyrimidin-1(2H)-yl)tetrahydrofuran-2-yl)methyl acetate], for which, in series [1], the “DENV Inhibition %” value is on record as “did not yield appreciable antiviral activity”.

As to `Cc1cn([C@H]2C[C@H](NC(=O)NC34CC5CC(CC(C5)C3)C4)[C@@H](CO[Si](C)(C)C(C)(C)C)O2)c(=O)[nH]c1=O` [19c], the “inhibition against WNV relative to DENV” value in series [4] was “substantially higher inhibition against WNV than DENV”.

As to `Cc1cn([C@H]2C[C@H](N3C(=O)CSC3c3ccc4[nH]ccc4c3)[C@@H](CO[Si](C)(C)C(C)(C)C)O2)c(=O)[nH]c1=O` (stereo partly drawn) [13b], in series [4], the “inhibition against WNV relative to DENV” value was “substantially higher inhibition against WNV than DENV”.

On to `Cc1cn([C@H]2C[C@H](NC(=O)c3ccc(N4CCOCC4)cc3)[C@@H](CO[Si](C)(C)C(C)(C)C)O2)c(=O)[nH]c1=O` [15h], for which the “activity against DENV relative to WNV” value in series [1] was “considerably more active against DENV than WNV”.

Take `Cc1ccc(S(=O)(=O)NC(=O)N[C@H]2C[C@H](n3cc(C)c(=O)[nH]c3=O)O[C@@H]2CO[Si](C)(C)C(C)(C)C)cc1` [21a, N-(((2S,3S,5R)-2-(((tert-Butyldimethylsilyl)oxy)methyl)-5-(5-meth-yl-2,4-dioxo-3,4-dihydropyrimidin-1(2H)-yl)tetrahydrofuran-3-yl)-carbamoyl)-4-methylbenzenesulfonamide]: the “activity against DENV relative to WNV” value in series [1] is given as “considerably more active against DENV than WNV”.

Turning to `Cc1cn([C@H]2C[C@H](NC(=O)c3c[nH]c4ccccc34)[C@@H](CO[Si](C)(C)C(C)(C)C)O2)c(=O)[nH]c1=O` [15f], the “activity against DENV relative to WNV” value in series [1] was “considerably more active against DENV than WNV”.

For the compound “3′-azidothymidine [4, AZT, reference compound]”, in series [6] (single concentration 10 μM, 3 days, WNV replicon BHK cells), the “WNV Viability %” value is 83%. The “WNV Inhibition %” value in series [4] (single concentration 10 μM, 3 days, BHK replicon cells) is 0%. Moreover, in series [7], the “DENV Viability %” value amounted to 89%. In addition, in series [1], the “DENV Inhibition %” value came to 0%.
